In ChEMBL document CHEMBL4715736, “Identification of anticancer agents based on the thieno[2,3-b]pyridine and 1H-pyrazole molecular scaffolds” (2016):

How the values were obtained:
Assay type in all cases: functional
HCT-116 [1] = assay: Growth inhibition of human HCT-116 cells assessed as cell growth at 0.1 uM incubated for 48 hrs by sulforhodamine B assay relative to control; details: read-out: Activity
SK-MEL-2 [2] = assay: Growth inhibition of human SK-MEL-2 cells assessed as cell growth at 0.1 uM incubated for 48 hrs by sulforhodamine B assay relative to control; details: read-out: Activity
T47D = assay: Growth inhibition of human T47D cells incubated for 48 hrs by sulforhodamine B assay; details: for CC50: read-out: LC50 (the source's name)
How it was run: (§1)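 NCI DTP 60-line human tumour panel. Dose-response curves were run only for ligands active in the initial 10 µM screen. GI50 (concentration giving 50% of maximal inhibition of proliferation) and TGI (concentration giving total growth inhibition) were derived from these curves.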

SN12C [3] = assay: Growth inhibition of human SN12C cells assessed as cell growth at 100 uM incubated for 48 hrs by sulforhodamine B assay relative to control; details: read-out: Activity
CCRF-CEM [4] = assay: Growth inhibition of human CCRF-CEM cells incubated for 48 hrs by sulforhodamine B assay
How it was run: (§2)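 NCI Developmental Therapeutics Program NCI60 panel. Compounds that were active in the 10 µM one-dose screen went on to dose–response testing. Growth at each concentration is expressed relative to untreated control (100%). GI50 (concentration giving 50% of maximal inhibition of proliferation) and TGI (concentration giving total growth inhibition) were derived from the curves.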

RPMI-8226 = assay: Growth inhibition of human RPMI-8226 cells assessed as cell growth at 0.01 uM incubated for 48 hrs by sulforhodamine B assay relative to control; details: read-out: Activity
OVCAR-8 = assay: Growth inhibition of human OVCAR-8 cells assessed as cell growth at 1 uM incubated for 48 hrs by sulforhodamine B assay relative to control; details: read-out: Activity
SF-539 [5] = assay: Growth inhibition of human SF-539 cells incubated for 48 hrs by sulforhodamine B assay; details: for CC50: read-out: LC50 (the source's name); how it was run: as §1
CCRF-CEM [6] = assay: Growth inhibition of human CCRF-CEM cells assessed as cell growth at 1 uM incubated for 48 hrs by sulforhodamine B assay relative to control; details: read-out: Activity; how it was run: as §2
OVCAR-5 = assay: Growth inhibition of human OVCAR-5 cells incubated for 48 hrs by sulforhodamine B assay; details: for CC50: read-out: LC50 (the source's name); how it was run: as §1
CAKI-1 = assay: Growth inhibition of human CAKI-1 cells assessed as cell growth at 0.1 uM incubated for 48 hrs by sulforhodamine B assay relative to control; details: read-out: Activity; how it was run: as §2
SK-MEL-28 = assay: Growth inhibition of human SK-MEL-28 cells incubated for 48 hrs by sulforhodamine B assay; how it was run: as §1
CCRF-CEM [7] = assay: Growth inhibition of human CCRF-CEM cells assessed as cell growth at 100 uM incubated for 48 hrs by sulforhodamine B assay relative to control; details: read-out: Activity; how it was run: as §2
MOLT-4 = assay: Growth inhibition of human MOLT-4 cells assessed as cell growth at 0.01 uM incubated for 48 hrs by sulforhodamine B assay relative to control; details: read-out: Activity
SK-MEL-2 [8] = assay: Growth inhibition of human SK-MEL-2 cells incubated for 48 hrs by sulforhodamine B assay; how it was run: as §1
HCT-116 [9] = assay: Growth inhibition of human HCT-116 cells assessed as cell growth at 0.01 uM incubated for 48 hrs by sulforhodamine B assay relative to control; details: read-out: Activity
MDA-MB-231 = assay: Growth inhibition of human MDA-MB-231 cells assessed as cell growth at 0.01 uM incubated for 48 hrs by sulforhodamine B assay relative to control; details: read-out: Activity
UACC-257 [10] = assay: Growth inhibition of human UACC-257 cells assessed as cell growth at 100 uM incubated for 48 hrs by sulforhodamine B assay relative to control; details: read-out: Activity
ACHN [11] = assay: Growth inhibition of human ACHN cells incubated for 48 hrs by sulforhodamine B assay; details: for CC50: read-out: LC50 (the source's name); how it was run: as §2
NCI-H322M = assay: Growth inhibition of human NCI-H322M cells assessed as cell growth at 100 uM incubated for 48 hrs by sulforhodamine B assay relative to control; details: read-out: Activity
SK-OV-3 = assay: Growth inhibition of human SK-OV-3 cells assessed as cell growth at 0.01 uM incubated for 48 hrs by sulforhodamine B assay relative to control; details: read-out: Activity
KM12 = assay: Growth inhibition of human KM12 cells assessed as cell growth at 100 uM incubated for 48 hrs by sulforhodamine B assay relative to control; details: read-out: Activity
SF-539 [12] = assay: Growth inhibition of human SF-539 cells assessed as cell growth at 0.01 uM incubated for 48 hrs by sulforhodamine B assay relative to control; details: read-out: Activity
UACC-257 [13] = assay: Growth inhibition of human UACC-257 cells assessed as cell growth at 0.1 uM incubated for 48 hrs by sulforhodamine B assay relative to control; details: read-out: Activity
ACHN [14] = assay: Growth inhibition of human ACHN cells assessed as cell growth at 1 uM incubated for 48 hrs by sulforhodamine B assay relative to control; details: read-out: Activity
OVCAR-3 = assay: Growth inhibition of human OVCAR-3 cells assessed as cell growth at 0.01 uM incubated for 48 hrs by sulforhodamine B assay relative to control; details: read-out: Activity
NCI-H226 = assay: Growth inhibition of human NCI-H226 cells assessed as cell growth at 0.01 uM incubated for 48 hrs by sulforhodamine B assay relative to control; details: read-out: Activity
A498 = assay: Growth inhibition of human A498 cells assessed as cell growth at 1 uM incubated for 48 hrs by sulforhodamine B assay relative to control; details: read-out: Activity; how it was run: as §2
K562 = assay: Growth inhibition of human K562 cells assessed as cell growth at 1 uM incubated for 48 hrs by sulforhodamine B assay relative to control; details: read-out: Activity
SN12C [15] = assay: Growth inhibition of human SN12C cells assessed as cell growth at 0.1 uM incubated for 48 hrs by sulforhodamine B assay relative to control; details: read-out: Activity
M14 = assay: Growth inhibition of human M14 cells incubated for 48 hrs by sulforhodamine B assay
How it was run: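 NCI60 panel at the NCI Developmental Therapeutics Program. Only compounds active in the 10 µM screen went to dose-response testing. GI50, the concentration giving 50% of maximal inhibition of proliferation, and TGI, the concentration giving total growth inhibition, were derived from the dose-response curves.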

Hs-578T = assay: Growth inhibition of human Hs-578T cells assessed as cell growth at 0.01 uM incubated for 48 hrs by sulforhodamine B assay relative to control; details: read-out: Activity
Malme-3M = assay: Growth inhibition of human Malme-3M cells assessed as cell growth at 0.01 uM incubated for 48 hrs by sulforhodamine B assay relative to control; details: read-out: Activity
U-251 = assay: Growth inhibition of human U-251 cells assessed as cell growth at 0.1 uM incubated for 48 hrs by sulforhodamine B assay relative to control; details: read-out: Activity
NCI-H23 = assay: Growth inhibition of human NCI-H23 cells assessed as cell growth at 1 uM incubated for 48 hrs by sulforhodamine B assay relative to control; details: read-out: Activity

CCc1ccccc1NC(=O)c1sc2nc3c(cc2c1N)C(=O)CCC3
growth at 0.1 µM (HCT-116 [1]): 99%
growth at 0.1 µM (SK-MEL-2 [2]): 104%
GI50 (T47D): 0.431 µM
TGI (T47D): ≥ 100 µM
CC50 (T47D): > 100 µM
growth at 100 µM (SN12C [3]): 22%
GI50 (CCRF-CEM [4]): 0.328 µM
LC50 (CCRF-CEM [4]): > 100 µM
TGI (CCRF-CEM [4]): > 100 µM
growth at 0.01 µM (RPMI-8226): 100%
growth at 1 µM (OVCAR-8): 60%
GI50 (SF-539 [5]): 0.335 µM
TGI (SF-539 [5]): 2.69 µM
CC50 (SF-539 [5]): > 100 µM
growth at 1 µM (CCRF-CEM [6]): 8%
GI50 (OVCAR-5): 0.0392 µM
TGI (OVCAR-5): > 100 µM
CC50 (OVCAR-5): > 100 µM
growth at 0.1 µM (CAKI-1): 90%
GI50 (SK-MEL-28): 0.001 µM
LC50 (SK-MEL-28): > 100 µM
TGI (SK-MEL-28): > 100 µM
growth at 100 µM (CCRF-CEM [7]): 8%
growth at 0.01 µM (MOLT-4): 102%
LC50 (SK-MEL-2 [8]): > 100 µM
TGI (SK-MEL-2 [8]): > 100 µM
growth at 0.01 µM (HCT-116 [9]): 99%
growth at 0.01 µM (MDA-MB-231): 97%
growth at 100 µM (UACC-257 [10]): 25%
GI50 (ACHN [11]): 0.0188 µM
TGI (ACHN [11]): > 100 µM
CC50 (ACHN [11]): > 100 µM
growth at 100 µM (NCI-H322M): 23%
growth at 0.01 µM (SK-OV-3): 104%
growth at 100 µM (KM12): 13%
growth at 0.01 µM (SF-539 [12]): 92%
growth at 0.1 µM (UACC-257 [13]): 79%
growth at 1 µM (ACHN [14]): 43%
growth at 0.01 µM (OVCAR-3): 107%
growth at 0.01 µM (NCI-H226): 89%
growth at 1 µM (A498): -14%
growth at 1 µM (K562): 22%
growth at 0.1 µM (SN12C [15]): 88%
GI50 (M14): 0.291 µM
LC50 (concentration killing 50% of cells) (M14): > 100 µM
TGI (M14): > 100 µM
growth at 0.01 µM (Hs-578T): 93%
growth at 0.01 µM (Malme-3M): 100%

CCc1cccc(C)c1NC(=O)c1sc2nc3c(cc2c1N)C(=O)CCC3
growth at 0.1 µM (HCT-116 [1]): 96%
GI50 (T47D): 0.517 µM
TGI (T47D): ≥ 100 µM
CC50 (T47D): > 100 µM
growth at 100 µM (SN12C [3]): -4%
GI50 (CCRF-CEM [4]): 0.346 µM
LC50 (CCRF-CEM [4]): > 100 µM
TGI (CCRF-CEM [4]): ≥ 100 µM
growth at 0.01 µM (RPMI-8226): 101%
growth at 1 µM (OVCAR-8): 62%
GI50 (SF-539 [5]): 0.32 µM
CC50 (SF-539 [5]): > 100 µM
growth at 1 µM (CCRF-CEM [6]): 16%
GI50 (OVCAR-5): 2.6 µM
TGI (OVCAR-5): > 100 µM
CC50 (OVCAR-5): > 100 µM
growth at 0.1 µM (CAKI-1): 91%
GI50 (SK-MEL-28): 0.133 µM
LC50 (SK-MEL-28): > 100 µM
TGI (SK-MEL-28): > 100 µM
growth at 100 µM (CCRF-CEM [7]): -11%
growth at 0.01 µM (MOLT-4): 98%
growth at 0.01 µM (HCT-116 [9]): 92%
growth at 0.01 µM (MDA-MB-231): 97%
growth at 0.1 µM (U-251): 90%
growth at 100 µM (UACC-257 [10]): -13%
GI50 (ACHN [11]): 0.795 µM
TGI (ACHN [11]): > 100 µM
CC50 (ACHN [11]): > 100 µM
growth at 100 µM (NCI-H322M): 21%
growth at 1 µM (NCI-H23): 42%
growth at 100 µM (KM12): 4%
growth at 0.01 µM (SF-539 [12]): 89%
growth at 0.1 µM (UACC-257 [13]): 82%
growth at 1 µM (ACHN [14]): 44%
growth at 0.01 µM (OVCAR-3): 101%
growth at 0.01 µM (NCI-H226): 96%
growth at 1 µM (A498): -16%
growth at 1 µM (K562): 16%
growth at 0.1 µM (SN12C [15]): 92%
GI50 (M14): 0.367 µM
LC50 (concentration killing 50% of cells) (M14): > 100 µM
TGI (M14): 19.5 µM
growth at 0.01 µM (Hs-578T): 93%
growth at 0.01 µM (Malme-3M): 96%
